Screens from PubChem BioAssay.
OX1R antag-1 – antagonists of human orexin 1 receptor (OX1R); Orexin/Hypocretin receptor type 1 (Homo sapiens), O43613; OX1R-expressing cells, FRET antagonist read-out; inhibition, % at 6.6 µM; 1.8% of 330,000 active; in the data active means inhibition mostly above about 38%, no sharp cut-off; inactive means mostly below about 40%;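 further: 0% = agonist challenge alone and 100% = reference antagonist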
OX1R antag-2 – OX1R (HCRTR1) antagonists, primary screen, fluorescence, CHO/OX1R cells, Fluo-8 calcium, orexin A; Fluo-8 calcium fluorescence; inhibition, % at 5 µM; 0.43% of 330,000 active; AID 434989, 2010;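 active means inhibition above its plate's threshold, mean inhibition of all tested compounds on the plate plus 3 SD, cut at about 37% in these data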;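 further: 0% = orexin A challenge wells and 100% = SB-334867-A antagonist wells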
TAAR1 ag – human TAAR1 agonists, primary screen, Fluo-8 calcium fluorescence, CHO RD-HGA16 cells | Trace amine-associated receptor 1 (Homo sapiens), Q96RJ0 | vehicle wells 0%, saturating PEA agonist 100% | activation, % at 3 µM | 0.99% of 360,000 active | AID 624467, 2012;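 active means activation above the mean activation of all test compounds in the run plus 3 SD, cut at about 38% in these data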
Target sequence (Q96RJ0 whole entry, looked up): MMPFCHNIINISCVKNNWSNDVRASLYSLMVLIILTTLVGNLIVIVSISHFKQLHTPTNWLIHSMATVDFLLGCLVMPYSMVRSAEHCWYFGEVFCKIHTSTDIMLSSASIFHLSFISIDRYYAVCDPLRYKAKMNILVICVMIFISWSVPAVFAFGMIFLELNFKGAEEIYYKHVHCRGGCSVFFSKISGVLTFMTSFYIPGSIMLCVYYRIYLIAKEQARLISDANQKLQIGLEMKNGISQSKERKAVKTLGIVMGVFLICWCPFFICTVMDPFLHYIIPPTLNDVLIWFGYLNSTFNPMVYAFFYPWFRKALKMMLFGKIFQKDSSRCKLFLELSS
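System: CHO-derived RD-HGA16 cells with stable Gα16 and human TAAR1 / Times: 17-24 h plating, Fluo-8 75 min 37 °C, 30 min RT / Technique: calcium-sensitive Fluo-8 signal, excitation 470-495, emission 515-575 nm / Measure: % activation relative to PEA EC100 response / Benchmarks: DMSO and PEA EC100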
GalR3 antag – GalR3 antagonists in HEK293 cells, primary screen, cell-based, fluorescence readout. Galanin receptor type 3 (Homo sapiens), O60755. HEK293 GalR3-CNG cAMP membrane potential fluorescence; galR3 body fused to GalR1 C-terminus. 0.44% of 360,000 active. inhibition, % at 3 µM;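 active means inhibition above the screen-wide average plus 3 SD, cut at about 13% in these data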;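 further: forskolin and galanin both at EC90 stimulate the cells; cAMP rise reported by CNG channel membrane potential dye signal; 0% = forskolin plus galanin with DMSO and 100% = forskolin alone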
Target sequence (O60755 1-299 limits assumed): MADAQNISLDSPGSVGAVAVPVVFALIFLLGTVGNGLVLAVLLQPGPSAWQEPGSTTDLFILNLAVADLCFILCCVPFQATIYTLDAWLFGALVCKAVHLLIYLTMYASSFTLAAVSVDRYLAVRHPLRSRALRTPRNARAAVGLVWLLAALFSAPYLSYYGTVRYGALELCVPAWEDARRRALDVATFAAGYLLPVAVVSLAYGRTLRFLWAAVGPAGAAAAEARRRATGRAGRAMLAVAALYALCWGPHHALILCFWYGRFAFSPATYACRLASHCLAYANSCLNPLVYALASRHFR
CHO parental Ca – ATP-evoked calcium signal inhibitors, parental CHO, primary screen, counter-screen for OX1R antagonist project, cell-based, fluorescence, Fluo-8 calcium dye | parental CHO-K1, ATP-induced calcium, Fluo-8 fluorescence | inhibition, % at 5.6 µM | 0.63% of 330,000 active | AID 463079, 2010;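 active means inhibition above that plate's mean sample inhibition plus 3 SD, cut at about 26% in these data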;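 further: 0% = ATP-challenged DMSO wells and 100% = DMSO wells without ATP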
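Test system: untransfected parental CHO cell line. Compound: one dose, 5.6 µM nominal. Detection: intracellular calcium via Fluo-8 no-wash fluorescent dye. Measure: % inhibition. Benchmarks: ATP-challenged DMSO wells low, unchallenged DMSO wells high.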
TAAR1 antag – human TAAR1 antagonists, primary screen, Fluo-8 calcium fluorescence, CHO RD-HGA16 cells; Trace amine-associated receptor 1 (Homo sapiens), Q96RJ0; antagonist; inhibition, % at 3 µM; 1.5% of 360,000 active;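 active means inhibition above a per-plate cutoff, the mean inhibition of test compounds on that plate plus 3 SD, cut at about 49% in these data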;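 further: 0% = DMSO plus EC80 beta-PEA response and 100% = DMSO alone without agonist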
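Assay system: RD-HGA16 CHO cells with stable hTAAR1 and Gα16 / Reagent: EC80 β-phenethylamine stimulus / Doses: 3 µM, single point / Timing: dye loading 75 min at 37 °C, then 30 min room temperature / Measured by: Fluo-8 intracellular calcium dye fluorescence, real-time kinetic reads / Controls: vehicle wells and EC80 agonist wells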
TAAR1 ag confirm – human TAAR1 agonists, retest of hits, confirmation, Fluo-8 calcium fluorescence, CHO RD-HGA16 cells | shares compounds with TAAR1 ag | scaled: DMSO 0%, maximal phenethylamine 100% | activation, % at 3 µM | 82% of 2,400 active;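 active means activation above a cutoff set at the run's mean compound activation plus 3 SD, cut at about 39% in these data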
Ga16 ag counter – nonselective calcium mobilization agonists, CHO-Ga16 cells, counter-screen for hTAAR1 agonist project, cell-based, fluorescence, CHO-Ga16 parental line; 50% of 2,400 active; activation, % at 3 µM; Fluo-8 calcium fluorescence; normalized to maximal ATP response, DMSO zero; AID 651787, 2012; shares compounds with TAAR1 ag;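 active means activation above the run cutoff, the mean activation over all tested wells plus 3 SD, cut at about 12% in these data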;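 further: 0% = DMSO wells and 100% = maximal ATP response on the peak over basal ratio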
TAAR1 desensitize – TAAR1 desensitization by agonist hits, confirmation, counter-screen for TAAR1 agonist project, cell-based, fluorescence, tachyphylaxis; inhibition, % at 3 µM; AID 651951, 2012; CHO RD-HGA16 hTAAR1, Fluo-8 calcium, beta-PEA response inhibition; 46% of 2,400 active; shares compounds with TAAR1 ag;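 active means inhibition above the run cutoff, the mean inhibition of all test compounds plus 3 SD, cut at about 49% in these data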;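 further: beta-PEA stimulus applied at its EC80; loss of beta-PEA calcium signal after compound pretreatment read as receptor desensitization; 0% = DMSO with beta-PEA at EC80 and 100% = DMSO alone without agonist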
Ga16 nonsel ant – inhibition of ATP-evoked calcium response in CHO-Ga16 cells, counter-screen for TAAR1 agonist project, cell-based, fluorescence; shares compounds with TAAR1 ag; CHO-Ga16 ATP-induced calcium, Fluo-8 fluorescence; inhibition, % at 3 µM; 39% of 2,400 active; AID 651952, 2012;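 active means inhibition above the plate's mean compound inhibition plus 3 SD, computed per plate, cut at about 22% in these data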;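 further: 0% = EC80 ATP with DMSO and 100% = DMSO wells without ATP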
Numbers without * were called inactive. The list is not random: actives were taken first. Their share in the collection is about 4.2%.

What do the screens show for `CCOC(=O)Cn1c(=O)oc2cc(S(=O)(=O)Nc3ccc(F)cc3)ccc21`?
OX1R antag-1: 10; OX1R antag-2: 22; TAAR1 ag: 89*; GalR3 antag: -4; CHO parental Ca: 23*; TAAR1 antag: 44; TAAR1 ag confirm: 109*; Ga16 ag counter: 69*; TAAR1 desensitize: 52*; Ga16 nonsel ant: 32*

Results for CC(=O)C1=C(O)C(=O)N(CCc2ccccc2)C1c1ccccc1[N+](=O)[O-] (stereo not drawn) ?
OX1R antag-1: 37; OX1R antag-2: -7; TAAR1 ag: 67*; GalR3 antag: -1; CHO parental Ca: 5; TAAR1 antag: 43; TAAR1 ag confirm: 62*; Ga16 ag counter: 3; TAAR1 desensitize: 17; Ga16 nonsel ant: 6

What do the screens show for `Cc1nn(C)c(Oc2cccc(Cl)c2)c1C#N`?
OX1R antag-1: 6; OX1R antag-2: -11; TAAR1 ag: -2; GalR3 antag: -6; CHO parental Ca: -2; TAAR1 antag: 7

What do the screens show for `CCOC(=O)/C(=C/C=C1\Sc2cc(C)c(C)cc2N1CC)C(C)=O`?
TAAR1 ag: 378*; GalR3 antag: -1; TAAR1 antag: 107*; TAAR1 ag confirm: 160*; Ga16 ag counter: 126*; TAAR1 desensitize: 91*; Ga16 nonsel ant: 84*

What do the screens show for `CCCNC(=O)COC(=O)/C=C/c1ccco1`?
OX1R antag-1: 24; OX1R antag-2: -11; TAAR1 ag: 2; GalR3 antag: 4; CHO parental Ca: -9; TAAR1 antag: 6

What do the screens show for `O=C(COC(=O)c1cccnc1)Nc1cccc2ccccc12`?
OX1R antag-1: 26; OX1R antag-2: -15; TAAR1 ag: 0; GalR3 antag: -4; CHO parental Ca: 0; TAAR1 antag: -22

How did Cc1nc([N+](=O)[O-])c(Br)n1CC(=O)c1ccc(Cl)cc1 do in these assays?
OX1R antag-1: 40; OX1R antag-2: -24; TAAR1 ag: 6; GalR3 antag: 2; CHO parental Ca: -8; TAAR1 antag: -20

Results for CC(C)C[C@H]1CN=C(Nc2ccccc2)N1CCC1CCCCC1 ?
OX1R antag-1: 4; OX1R antag-2: -22; TAAR1 ag: 44*; GalR3 antag: -9; CHO parental Ca: -5; TAAR1 antag: 8; TAAR1 ag confirm: 55*; Ga16 ag counter: 22*; TAAR1 desensitize: 27; Ga16 nonsel ant: 19

Results for Cc1noc(C)c1C(=O)N1CCCc2ccccc21 ?
OX1R antag-1: 10; OX1R antag-2: -16; TAAR1 ag: 7; GalR3 antag: 0; CHO parental Ca: -10; TAAR1 antag: -8

What do the screens show for `Cc1ccc(-n2nnc3c(=O)n(CC(=O)NCc4ccccc4)cnc32)cc1`?
OX1R antag-1: 14; OX1R antag-2: -4; TAAR1 ag: 42*; CHO parental Ca: 42*; TAAR1 antag: -11; TAAR1 ag confirm: 15; Ga16 ag counter: 5; TAAR1 desensitize: -9; Ga16 nonsel ant: 1

What do the screens show for `C=CCc1cc(C)ccc1OCC(O)CN1CCN(c2ccccc2)CC1` (stereo not drawn)?
OX1R antag-1: 5; OX1R antag-2: -15; TAAR1 ag: -1; GalR3 antag: -11; CHO parental Ca: -15; TAAR1 antag: -6

Results for O=Cc1[nH]c2ccccc2c1N(C(=O)CCl)c1ccc([N+](=O)[O-])cc1 ?
OX1R antag-1: 14; OX1R antag-2: 34; TAAR1 ag: 56*; GalR3 antag: 2; CHO parental Ca: 14; TAAR1 antag: 52*; TAAR1 ag confirm: 70*; Ga16 ag counter: 44*; TAAR1 desensitize: 73*; Ga16 nonsel ant: 53*

How did O=C(NCCc1ccccc1)C(=O)NCC1OCCCN1S(=O)(=O)c1cccs1 (stereo not drawn) do in these assays?
OX1R antag-1: 24; OX1R antag-2: -7; TAAR1 ag: 68*; GalR3 antag: 0; CHO parental Ca: -22; TAAR1 antag: 41; TAAR1 ag confirm: 97*; Ga16 ag counter: 16*; TAAR1 desensitize: 74*; Ga16 nonsel ant: 11

What do the screens show for `CCCCCCOc1ccc(/C(C)=N/NC2=NCCN2)cc1`?
OX1R antag-1: 11; OX1R antag-2: -1; TAAR1 ag: 63*; GalR3 antag: -2; CHO parental Ca: 5; TAAR1 antag: 21; TAAR1 ag confirm: 48*; Ga16 ag counter: 23*; TAAR1 desensitize: 37; Ga16 nonsel ant: 24*

Results for Cn1cc(C(=O)NC2CCCCC2)c(=O)c2cc(S(=O)(=O)N3CCOCC3)ccc21 ?
OX1R antag-1: 1; OX1R antag-2: 2; TAAR1 ag: 3; GalR3 antag: 1; CHO parental Ca: -3; TAAR1 antag: -15

What do the screens show for `O=C(NCc1ccco1)c1cc(-c2ccc(F)cc2)on1`?
OX1R antag-1: 8; OX1R antag-2: -18; TAAR1 ag: 49*; GalR3 antag: -4; CHO parental Ca: -9; TAAR1 antag: 34; TAAR1 ag confirm: 2; Ga16 ag counter: 2; TAAR1 desensitize: -1; Ga16 nonsel ant: 5

How did c1ccc([C@H]2CNCCN2CCc2cccc3ccccc23)cc1 do in these assays?
OX1R antag-1: 5; OX1R antag-2: 9; TAAR1 ag: 54*; GalR3 antag: -6; CHO parental Ca: 5; TAAR1 antag: 24; TAAR1 ag confirm: 76*; Ga16 ag counter: 20*; TAAR1 desensitize: 53*; Ga16 nonsel ant: 24*
